SENP1 inh: human SENP1 catalytic domain inhibitors, primary screen, biochemical, FRET, uHTS. inhibition, % at 10 µM. 360,000 compounds, 0.21% hits. Sentrin-specific protease 1 (Homo sapiens), Q9P0U3. recombinant SENP1 catalytic domain, CyPet-SUMO1-YPet FRET cleavage;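 active = inhibition at least 30% at 10 µM, raw YFP signal under a set limit, fluorescence ratio 0.5 to 1.5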;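 also: 0% = enzyme with DMSO and 100% = no enzyme wells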
Target sequence (Q9P0U3 419-644 limits assumed): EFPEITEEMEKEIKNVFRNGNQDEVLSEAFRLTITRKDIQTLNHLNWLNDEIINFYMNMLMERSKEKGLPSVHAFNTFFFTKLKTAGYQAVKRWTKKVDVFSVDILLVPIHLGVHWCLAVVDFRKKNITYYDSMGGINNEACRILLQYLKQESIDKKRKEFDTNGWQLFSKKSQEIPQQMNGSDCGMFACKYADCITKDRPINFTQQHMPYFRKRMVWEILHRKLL
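system = hSENP1 catalytic domain, recombinant | reagent = SFCypet-SUMO1-SFYpet substrate at 25 nM | doses = one dose per compound, 10 µM, 0.5% DMSO | incubation = enzyme reaction for 50 min at room temperature, dark | measured by = FRET, CFP and YFP emission | controls = no-enzyme low, enzyme-DMSO high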
HSP90 refold inh: HSP90 inhibitors, primary screen, cell lysate, luminescence; Rabbit reticulocyte lysate, luciferase refolding luminescence, 3 h; AID 1789, 2009; inhibition, % at 5.6 µM; 290,000 compounds, 0.91% hits;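 active = inhibition above the screen-wide mean plus 3 SD, computed separately per campaign, cut at about 16% in these data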;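 also: 0% = DMSO wells and 100% = 60 µM geldanamycin wells; inhibitors lower the luminescence because luciferase stays unfolded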
SENP7 inh: SENP7 protease inhibitors, primary screen, biochemical, luminescence, uHTS; 330,000 compounds, 1.5% hits; recombinant SENP7, Z-RLRGG-aminoluciferin luminescence, 40 min; inhibition, % at 5 µM;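 active = inhibition above about 50% at the single test dose, limit read from the data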;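 also: plate controls were DMSO with enzyme for no effect and no enzyme buffer wells for full effect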
SENP6 inh: SENP6 protease inhibitors, primary screen, biochemical, luminescence, uHTS | Sentrin-specific protease 6 (Homo sapiens), Q9GZR1 | Recombinant SENP6 catalytic domain, aminoluciferin luminescence | inhibition, % at 10 µM | 330,000 compounds, 1.8% hits | AID 2599, 2010;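 active = inhibition above about 50% at the single tested dose, limit read from the data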;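 also: plate controls were DMSO wells with enzyme for no effect and DMSO wells lacking enzyme for full effect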
Target sequence (Q9GZR1 628-1112 limits assumed): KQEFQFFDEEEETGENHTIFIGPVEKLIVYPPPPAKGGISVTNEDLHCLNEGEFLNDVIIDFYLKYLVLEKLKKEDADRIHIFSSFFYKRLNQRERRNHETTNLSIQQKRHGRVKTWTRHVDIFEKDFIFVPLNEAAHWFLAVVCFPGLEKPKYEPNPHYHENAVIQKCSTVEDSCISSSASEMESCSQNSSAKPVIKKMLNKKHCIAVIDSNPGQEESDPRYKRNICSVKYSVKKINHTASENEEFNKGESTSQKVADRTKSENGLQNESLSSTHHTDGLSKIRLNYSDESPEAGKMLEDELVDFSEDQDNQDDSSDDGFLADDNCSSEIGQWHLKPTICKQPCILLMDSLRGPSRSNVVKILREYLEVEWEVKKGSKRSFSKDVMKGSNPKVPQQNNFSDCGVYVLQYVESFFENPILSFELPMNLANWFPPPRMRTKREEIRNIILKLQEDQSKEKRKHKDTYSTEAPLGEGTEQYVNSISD
SENP8 block-1: human SENP8 protease inhibitors, primary screen, biochemical, fluorescence, Nedd8 protein substrate, uHTS | inhibition, % at 20 µM | Sentrin-specific protease 8 (Homo sapiens), Q96LD8 | 360,000 compounds, 0.64% hits | recombinant SENP8; in the data active = inhibition mostly above about 40%, no sharp cut-off; inactive = mostly below about 27%
SENP8 block-2: SENP8 protease inhibitors, primary screen, biochemical, luminescence | Sentrin-specific protease 8 (Homo sapiens), Q96LD8 | purified SENP8, Z-RLRGG-aminoluciferin cleavage | inhibition, % at 10 µM | 330,000 compounds, 1.2% hits; in the data active = inhibition above about 50%
HSP90 confirm: HSP90 inhibitors, confirmation, cell lysate, luminescence. inhibition, % at 5.9 µM. 2,300 compounds, 64% hits. shares compounds with HSP90 refold inh. rabbit reticulocyte lysate, luciferase refolding luminescence, 3 h; in the data active = inhibition above about 18%;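 also: 0% = vehicle wells and 100% = reference inhibitor wells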
luciferase ctr: firefly luciferase inhibitors, HSP90 counter-screen, confirmation, artefact control for HSP90 inhibitor project, biochemical, luminescence, triplicate; shares compounds with HSP90 refold inh; purified native firefly luciferase; inhibition, % at 5.9 µM; 2,300 compounds, 48% hits;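 active = inhibition above the mean inhibition of all tested sample wells plus 3 SD, cut at about 10% in these data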;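 also: 0% = DMSO with luciferase and 100% = wells lacking luciferase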
The depositor's hits bear a star; x = no result given. Sampled rows, rich in hits. Any-hit rate of the full collection: about 2.9%.

SMILES | SENP1 inh | HSP90 refold inh | SENP7 inh | SENP6 inh | SENP8 block-1 | SENP8 block-2 | HSP90 confirm | luciferase ctr
Cc1nc(SCc2cccc(C(=O)O)c2)nc2c1CCCC2 | 4.2 | 17.6* | -3.2 | -10.5 | 8.9 | -0.9 | 46.5* | 17.7*
CCOC(=O)N1N=C(c2ccc(C)cc2)CC1(O)C(F)(F)F (stereo not given) | -0.5 | 19.9* | 0.2 | 7.5 | 10.4 | -4.3 | 48.0* | 43.4*
O=C(N/N=C/c1ccc(-c2ccccc2[N+](=O)[O-])o1)c1cccnc1 | -1.0 | 31.9* | 17.0 | 31.9 | 8.9 | 44.1 | 6.2 | -8.4
Nc1nc(-c2ccc(NC(=O)c3ccco3)cc2)cs1 | -1.9 | 28.4* | 8.8 | 7.1 | -22.8 | 22.4 | 50.6* | 46.0*
CC(Oc1ccccc1)C(=O)Nc1ccc(S(=O)(=O)Nc2nccs2)cc1 (stereo not given) | 0.5 | 40.5* | 5.1 | 22.4 | 2.8 | 0.1 | -11.4 | -7.3
COc1cccc(/C=C/C(=O)OCC(=O)NCCc2ccccc2)c1 | -1.0 | 1.2 | -1.2 | -3.7 | -276.4 | 1.0 | x | x
Cc1ccc(CC(=O)NCCN2CCOCC2)cc1 | 2.1 | -6.3 | -7.7 | -9.1 | 19.3 | -10.9 | x | x
O=C(Nc1ccc(NC(=O)c2ccco2)nc1)c1ccco1 | 2.8 | 14.0 | -1.4 | -17.5 | -4.5 | -4.8 | x | x
CNS(=O)(=O)c1cccc(C(=O)OCC(=O)Nc2ccc(Cl)cn2)c1 | -1.9 | -0.7 | 5.2 | 7.9 | -6.7 | 2.4 | x | x
CC1=C(C(=O)OCC(C)C)C(c2ccsc2)NC(=O)N1 (stereo not given) | 0.8 | 23.9* | -3.9 | -2.5 | 2.6 | 6.5 | 1.6 | -4.9
Cc1ccc(C)c(Cn2nnc3c(=O)[nH]c(C4CCN(S(=O)(=O)c5ccc(S(=O)(=O)N(C)C)cc5)CC4)nc32)c1 | 1.4 | 22.1* | 6.9 | -5.6 | 13.9 | 2.7 | 19.3* | -1.8
COc1ccccc1-c1coc2cc(O)cc(O)c2c1=O | -1.0 | -4.2 | -0.2 | -18.1 | 17.2 | -2.8 | x | x
O=[N+]([O-])c1ccc2nc(/C=C/c3ccc(Cl)cc3)[nH]c2c1 | 2.0 | 27.9* | 7.7 | -2.5 | -161.7 | 0.4 | 5.7 | 0.6
Cc1cccc(Nc2ccccc2C(=O)OCC(=O)NCc2ccco2)c1C | -5.2 | 0.4 | 10.0 | 0.3 | -80.3 | 8.3 | x | x
Nc1cc(=O)[nH]c(SCC(=O)NNC(=O)Cc2ccccc2)n1 | -2.8 | 23.5* | -6.3 | 2.0 | 20.2 | 0.6 | 2.9 | -0.1
CCOC(=O)CN1C(=O)S/C(=C/C=C/c2ccc(N(C)C)cc2)C1=O | 44.6 | 39.2* | 8.7 | -6.4 | 28.5 | -12.2 | -4.6 | -25.4
O=C(O)c1cccc(N/N=C/C2=C(Cl)c3cc(Cl)ccc3SC2)c1 | -34.3 | 17.6* | x | x | -28.5 | x | 26.5* | 29.9*
Cc1ccc(S(=O)(=O)N(Cc2ccccc2)c2ccccc2C(=O)N2CCCCC2)cc1 | 0.8 | 0.5 | -6.0 | -11.6 | 9.5 | -5.2 | x | x
CSc1ccc(/C=N/NC(=O)c2ccc(C)c(C)c2)cc1 | -0.7 | 3.8 | -0.7 | -27.6 | -100.0 | -5.5 | x | x
O=C(Cn1cc(C(=O)c2ccco2)c2ccccc21)NC1CC1 | 0.8 | 25.0* | 4.6 | 17.9 | -25.0 | -3.1 | -8.6 | -10.6
Cc1ccc(NC(C)C(=O)N/N=C/c2ccc([N+](=O)[O-])s2)cc1 (stereo not given) | 1.3 | 34.7* | 1.4 | -12.3 | 28.4 | -3.4 | -1.5 | -7.1
O=C(NC(=S)Nc1cc([N+](=O)[O-])ccc1O)c1cccnc1 | 2.9 | -1.6 | 8.1 | -24.0 | 15.7 | 5.0 | x | x
Cc1nn(CC(=O)c2ccccc2Cl)c(C)c1[N+](=O)[O-] | -0.3 | 21.6* | 42.4 | 4.9 | 20.3 | 28.2 | 33.3* | 27.9*
Cc1cc(C)cc(Cn2cc(CN3CC(N4CCN(CCO)CC4)CS3(=O)=O)nn2)c1 (stereo not given) | 1.6 | x | x | x | 19.1 | x | x | x
Cc1ccc(C(=O)NCC(=O)OC(C)C(=O)Nc2ccc(N3CCOCC3)cc2)s1 (stereo not given) | 0.3 | 19.6* | 2.7 | -5.3 | 31.0 | 6.6 | -4.3 | -13.1
SMILES | SENP1 inh | HSP90 refold inh | SENP7 inh | SENP6 inh | SENP8 block-1 | SENP8 block-2 | HSP90 confirm | luciferase ctr
Cc1cccc(C)c1OCC(=O)NCC1COc2ccccc2O1 (stereo not given) | -0.7 | x | 4.7 | -6.9 | 17.0 | -1.8 | x | x
COc1ccccc1N1CCN(C2CCCN(C(=O)Cn3cccn3)C2)CC1 (stereo not given) | -1.3 | 5.8 | -2.6 | 3.9 | 1.4 | 3.8 | x | x
CC(C)Oc1ccc(CCC(=O)NNC(=S)Nc2ccccc2)cc1 | -0.5 | 18.1* | 3.6 | -10.1 | 9.8 | 0.5 | -5.5 | -9.7
COc1cccc(-c2nc(-c3ccc(NC(=O)c4ccncc4)cc3)no2)c1 | -3.5 | -6.1 | -0.5 | 4.0 | 7.2 | 2.3 | x | x
O=C(Cc1ccc(NC(=O)C2CCCN(C(=O)C3CC3)C2)cc1)Nc1cccc(C(=O)N2CCCCC2)c1 (stereo not given) | 2.1 | x | x | x | 6.1 | x | x | x
COc1cccc2sc3ccc(NCCC4CCCN4C)cc3c(=O)c12 (stereo not given) | -5.4 | 2.0 | 11.7 | -7.8 | 8.8 | -21.0 | x | x
Cc1ccc(-c2onc3ccc(C=O)cc23)cc1 | -9.7 | 49.8* | 9.3 | -24.8 | -22.7 | 7.2 | 12.1 | -23.6
CCc1ccc(-c2cc(C(=O)Nn3cnnc3)c3ccccc3n2)cc1 | 1.8 | 30.1* | 24.9 | 27.4 | -22.3 | 16.8 | 55.7* | 30.3*
O=C1C2CCCN2C(=S)N1c1ccccc1 (stereo not given) | -1.2 | 49.5* | -0.4 | -7.6 | 15.0 | 0.3 | -8.1 | -14.1
COc1cc(O)c(C(=O)O)c(CCc2ccccc2)c1 | 1.0 | x | -9.1 | x | 1.2 | x | x | x
O=C(Nc1nnc(-c2ccc(F)cc2)s1)c1ccco1 | 0.6 | 50.5* | 2.4 | 2.1 | -163.8 | -0.2 | -3.6 | -14.0
Cc1cc(NC(=O)COC(=O)c2ccccc2Cl)no1 | 1.0 | x | 7.4 | -4.4 | 13.5 | 8.4 | x | x
Cc1ccc(NCC(=O)c2ccc(C)cc2)cc1 | 0.6 | 22.4* | 2.4 | 4.3 | 18.7 | 0.7 | 4.8 | -11.7
CC1CCN(S(=O)(=O)c2ccc3c(c2)N(CC(=O)NCCN2C(C)CCCC2C)C(=O)CS3)CC1 (stereo not given) | -5.9 | 21.5* | 2.6 | -7.9 | 21.6 | -6.1 | -6.5 | -11.7
COC(=O)c1ccc(NC(=O)c2ccc(C)cc2)o1 | -1.1 | 29.6* | 7.5 | 10.3 | -5.2 | 0.6 | 37.5* | -15.8
Cc1cccc(C)c1NC(=O)CN(c1c(C)cccc1C)S(C)(=O)=O | 1.6 | x | x | x | 26.6 | x | x | x
C#CCOCCOCCOCCNc1nc(N2CCN(C(=O)[C@H](Cc3cc4ccccc4[nH]3)n3cc([C@@H](N)CC(C)C)nn3)CC2)nc(N2CCN(C(=O)[C@H](Cc3cc4ccccc4[nH]3)n3cc([C@@H](N)CC(C)C)nn3)CC2)n1 | -9.1 | 20.4* | 6.0 | -13.5 | -1.3 | -21.8 | 18.2* | -9.8

Compound activity deposited in PubChem BioAssay by several laboratories.
